# A selection: hits, their analogues and other compounds. The true share with any hit is near 2.8%.
# RBBP9 inhibitor: blocks human serine hydrolase RBBP9 | recombinant RBBP9, FP-Rh probe fluorescence polarization | actives 0.2% (n = 220,000) | inhibition, % at 7.94 µM | AID 1515 | O75884;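 active = inhibition above the campaign mean of all tested compounds plus 3 SD, cut at about 14% in these data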;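 also: plate controls were DMSO wells with RBBP9 for no effect and wells lacking RBBP9 protein for full effect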
#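 Controls: DMSO-treated enzyme wells and wells lacking RBBP9 | Material: RBBP9 protein | Technique: Fluorescence polarization | Replication: Single well per compound, no replicates | Buffer or medium: Tris-NaCl-Pluronic buffer, pH 8.0 | Timing: 30 min compound preincubation, 45 min probe labeling, 25 °C | Read-out basis: Percent inhibition from mP, scaled between DMSO and no-protein wells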
# eIF4E-4G inh: inhibitors of eIF4E and eIF4G interaction in translation initiation. TR-FRET eIF4E-eIF4GI(517-606) binding, 2 h. inhibition, % at 21.7 µM. actives 0.37% (n = 220,000). AID 782;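 also: 0% = full FRET control wells and 100% = background wells lacking eIF4GI fragment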
# Target sequence (P63073 whole entry, looked up, the tested form may be a part): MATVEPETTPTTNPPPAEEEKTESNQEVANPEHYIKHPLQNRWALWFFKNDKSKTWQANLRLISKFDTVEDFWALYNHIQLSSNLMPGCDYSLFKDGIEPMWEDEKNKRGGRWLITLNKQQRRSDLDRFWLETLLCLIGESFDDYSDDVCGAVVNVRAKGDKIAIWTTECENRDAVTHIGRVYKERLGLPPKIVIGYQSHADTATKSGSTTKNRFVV
# Target sequence (Q04637 whole entry, looked up, the tested form may be a part): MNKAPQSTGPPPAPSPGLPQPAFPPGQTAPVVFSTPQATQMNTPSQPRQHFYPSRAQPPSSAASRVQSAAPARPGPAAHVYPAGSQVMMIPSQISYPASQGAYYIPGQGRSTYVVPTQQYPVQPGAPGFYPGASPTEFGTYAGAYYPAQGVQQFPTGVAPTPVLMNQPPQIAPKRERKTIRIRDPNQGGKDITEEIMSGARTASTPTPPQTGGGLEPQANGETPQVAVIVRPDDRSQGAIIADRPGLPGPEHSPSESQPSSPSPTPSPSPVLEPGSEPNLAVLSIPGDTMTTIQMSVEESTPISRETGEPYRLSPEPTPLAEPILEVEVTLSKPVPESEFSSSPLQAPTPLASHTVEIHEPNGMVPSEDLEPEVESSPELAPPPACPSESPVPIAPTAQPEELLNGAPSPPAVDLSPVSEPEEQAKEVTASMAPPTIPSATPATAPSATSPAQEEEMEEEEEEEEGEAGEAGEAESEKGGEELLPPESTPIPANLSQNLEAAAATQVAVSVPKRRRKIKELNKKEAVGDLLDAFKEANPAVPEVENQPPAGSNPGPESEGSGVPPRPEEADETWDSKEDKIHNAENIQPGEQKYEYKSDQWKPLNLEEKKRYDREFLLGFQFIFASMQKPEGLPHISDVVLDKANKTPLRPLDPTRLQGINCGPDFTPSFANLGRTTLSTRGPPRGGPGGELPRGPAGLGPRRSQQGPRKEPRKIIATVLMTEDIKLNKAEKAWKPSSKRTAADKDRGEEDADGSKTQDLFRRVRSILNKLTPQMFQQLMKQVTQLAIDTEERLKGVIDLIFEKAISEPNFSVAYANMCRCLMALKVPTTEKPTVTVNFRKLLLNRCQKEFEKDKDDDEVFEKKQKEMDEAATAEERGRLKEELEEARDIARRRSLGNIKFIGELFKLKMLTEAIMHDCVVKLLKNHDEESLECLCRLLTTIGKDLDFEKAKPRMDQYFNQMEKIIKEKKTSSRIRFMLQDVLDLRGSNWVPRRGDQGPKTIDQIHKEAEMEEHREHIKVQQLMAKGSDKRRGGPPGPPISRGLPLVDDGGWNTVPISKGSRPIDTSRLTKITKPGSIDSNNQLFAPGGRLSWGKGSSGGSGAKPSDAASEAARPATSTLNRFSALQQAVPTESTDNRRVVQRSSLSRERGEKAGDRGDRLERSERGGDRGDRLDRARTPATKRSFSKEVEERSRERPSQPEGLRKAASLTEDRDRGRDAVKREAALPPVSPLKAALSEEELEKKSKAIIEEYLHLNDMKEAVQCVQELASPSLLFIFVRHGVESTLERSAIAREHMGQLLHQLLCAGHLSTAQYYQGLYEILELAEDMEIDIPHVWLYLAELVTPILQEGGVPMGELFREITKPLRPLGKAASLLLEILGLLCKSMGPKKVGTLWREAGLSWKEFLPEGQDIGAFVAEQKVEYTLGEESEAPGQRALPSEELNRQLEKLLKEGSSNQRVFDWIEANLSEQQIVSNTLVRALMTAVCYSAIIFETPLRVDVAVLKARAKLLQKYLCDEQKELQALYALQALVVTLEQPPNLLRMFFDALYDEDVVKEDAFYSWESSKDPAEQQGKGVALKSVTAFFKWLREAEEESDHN
# NCF1 inh: inhibitors of human p47phox binding | P14598 | p47phox/p22phox peptide binding, fluorescence polarization, 2 h | inhibition, % at 24.7 µM | actives 0.53% (n = 220,000) | AID 1274;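 also: 0% = p47phox with labelled peptide and 100% = labelled peptide alone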
# 14-3-3 Bad PPI: disrupts binding of bovine 14-3-3 zeta to phospho-Bad peptide; TR-FRET 14-3-3zeta/Dy647-pBad peptide displacement, 1 h; P63103; actives 0.71% (n = 220,000); inhibition, % at 21.7 µM;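 active = inhibition above about 70%, limit read from the data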;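 also: 0% = full 14-3-3 plus peptide FRET controls and 100% = background without 14-3-3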
# Wee1 degr inh: inhibitors of human Wee1 degradation. P30291. HeLa Luc-Wee1K328M stability, luciferase luminescence; 100% = proteasome inhibitor MG132 effect. reporter increase, % at 5 µM. actives 1.2% (n = 220,000). AID 1321;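 active = activation above the mean of all tested compounds plus 3 SD, set per screening run, cut at about 8.8% in these data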;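 also: cells exposed to compound for 20 h before luminescence read; 0% = DMSO alone and 100% = MG132 at 30 µM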
# Wee1 degr conf: human Wee1 degradation inhibition, confirmation. activation, % at 5 µM. actives 4% (n = 1,100). HeLa Luc-Wee1K328M degradation, luminescence; vehicle 0%, proteasome-blocked wells 100%. AID 1410. shares compounds with Wee1 degr inh; in the data active = activation above about 8.9%
# RBBP9 inh conf: confirmation of human RBBP9 inhibitors. recombinant RBBP9, FP-Rh probe fluorescence polarization. actives 36% (n = 410). shares compounds with RBBP9 inhibitor. inhibition, % at 7.94 µM;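 active = inhibition above the hit cutoff derived for the primary screen, cut at about 15% in these data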;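 also: 0% = RBBP9 with DMSO and 100% = wells lacking RBBP9 protein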
# * = called active by the depositor; . = no result shown.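 The calls were made as follows, unless noted: active = inhibition above about 30% (limit read from the data); inactive = the rest.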
SMILES,RBBP9 inhibitor,eIF4E-4G inh,NCF1 inh,14-3-3 Bad PPI,Wee1 degr inh,Wee1 degr conf,others
Cc1ccc(-n2c(O)c(/C=N/Nc3ccccc3)c(=O)[nH]c2=O)cc1C,-6.3,0.3,39.8*,-10.6,2.5,.,
CN1CCN2c3ccc(N)cc3CC3(C(=O)NC(=O)NC3=O)C2C1 (configuration not stated),20.5*,93.5*,28.7,95.8*,1.6,.,RBBP9 inh conf=64.9*
CCCCC(=O)N/N=C/c1c(O)n(CCc2ccccc2)c(=O)[nH]c1=O,-3.2,0.8,-20.7,-5.7,20.5*,1.7,
CN1CCc2nc(SCc3cccc(Br)c3)c(C#N)cc2C1,-14.1,1.9,-3.5,-2.8,1.8,.,
CCN(CC)c1ccc(CN2CC=C(c3ccc(F)cc3)CC2)cc1,-1.7,2.7,-10.8,76.7*,-0.5,.,
Oc1ccc2ccccc2c1CN1CC=C(c2ccccc2)CC1,-8.5,-2.3,-6.0,-14.3,-2.1,.,
COc1ccc(N/N=C/c2c(O)n(-c3ccc(C)c(C)c3)c(=O)[nH]c2=O)cc1,-12.3,4.7,-3.5,0.4,-4.1,.,
CCn1cc(CN2CCCC(C(=O)c3sccc3C)C2)cn1 (configuration not stated),0.9,-1.9,-0.8,-15.2,11.1*,0.5,
CNc1cc(Cl)c2nonc2c1[N+](=O)[O-],1.5,-2.5,11.4,-5.5,2.2,.,
COc1ccc(NC2=NCC(C)S2)cc1 (configuration not stated),-8.8,5.1,-10.7,-5.0,2.1,.,
COc1ccc(NC2=NC(C)(C)CS2)cc1,0.9,4.2,-14.1,0.7,16.2*,1.8,
C1CC2NCCC3NCCC(N1)N32 (configuration not stated),-5.3,-2.5,-8.2,-1.2,-0.9,.,
